Here are results for six molecules from ChEMBL document CHEMBL3120066, “Discovery of a novel class of potent HCV NS4B inhibitors: SAR studies on piperazinone derivatives” (J Med Chem, 2014).

Molecules are shown by their SMILES. ≈ marks a conversion by molar mass, not a printed value. Calls of active or inactive are those of the source. The calls are words filed in the database; no cut-off is given here.

The subject of data set [1] is Hepatitis C virus. Description: Antiviral activity against HCV1a infected in clone A and ET-lunet cells assessed as inhibition of viral replication after 4 days by RT-PCR analysis. It counts as functional, organism-based, Hepacivirus hominis. Particulars: subtype 1a, 96 h. The procedure, abridged:
(§1)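 Run in HCV genotype 1a and 1b replicon cells; each reported value is the mean of n = 2 independent determinations.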

Data set [2] relates to Hepatitis C virus. Description: Antiviral activity against HCV1b infected in clone A and ET-lunet cells assessed as inhibition of viral replication after 4 days by RT-PCR analysis. It counts as functional, organism-based, Hepacivirus hominis. The following applies: genotype 1b, 96 h. The method in brief: as §1
In data set [3] the test system is Hepatitis C virus. Briefly: Antiviral activity against HCV2 assessed as inhibition of viral replication. It counts as functional, organism-based. Particulars: Hepacivirus hominis; type 2.
The next data set concerns the target Cytochrome P450 3A4 (Homo sapiens, UniProt P08684). Briefly: Inhibition of CYP3A4 (unknown origin) up to 10 uM. It is filed as ADME.
The target in the next data set is Cytochrome P450 2D6 (Homo sapiens, UniProt P10635). Description: Inhibition of CYP2D6 (unknown origin) up to 10 uM. It is filed as ADME.
Sequence of Cytochrome P450 2D6 (P10635 whole entry): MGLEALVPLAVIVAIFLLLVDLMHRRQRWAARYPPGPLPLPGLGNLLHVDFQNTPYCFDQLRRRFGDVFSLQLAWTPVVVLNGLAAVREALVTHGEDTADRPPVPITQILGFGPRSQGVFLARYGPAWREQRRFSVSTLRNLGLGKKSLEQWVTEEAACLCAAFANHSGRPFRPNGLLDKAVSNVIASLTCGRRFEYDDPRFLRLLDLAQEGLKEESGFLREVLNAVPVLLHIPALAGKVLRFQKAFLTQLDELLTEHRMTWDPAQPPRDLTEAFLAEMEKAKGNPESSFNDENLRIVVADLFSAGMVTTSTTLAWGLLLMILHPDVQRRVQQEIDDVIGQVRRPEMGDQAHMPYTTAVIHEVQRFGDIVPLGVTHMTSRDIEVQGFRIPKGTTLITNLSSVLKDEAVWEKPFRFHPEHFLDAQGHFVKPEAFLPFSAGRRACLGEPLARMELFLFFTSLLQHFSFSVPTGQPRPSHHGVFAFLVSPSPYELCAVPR
The next data set has as its target Cytochrome P450 2C9 (Homo sapiens, UniProt P11712). Description: Inhibition of CYP2C9 (unknown origin) up to 10 uM. It is filed as ADME.
Another data set concerns the target T1, Cytochrome P450 1A2 (Homo sapiens, UniProt P05177).
T1 sequence (P05177 whole entry): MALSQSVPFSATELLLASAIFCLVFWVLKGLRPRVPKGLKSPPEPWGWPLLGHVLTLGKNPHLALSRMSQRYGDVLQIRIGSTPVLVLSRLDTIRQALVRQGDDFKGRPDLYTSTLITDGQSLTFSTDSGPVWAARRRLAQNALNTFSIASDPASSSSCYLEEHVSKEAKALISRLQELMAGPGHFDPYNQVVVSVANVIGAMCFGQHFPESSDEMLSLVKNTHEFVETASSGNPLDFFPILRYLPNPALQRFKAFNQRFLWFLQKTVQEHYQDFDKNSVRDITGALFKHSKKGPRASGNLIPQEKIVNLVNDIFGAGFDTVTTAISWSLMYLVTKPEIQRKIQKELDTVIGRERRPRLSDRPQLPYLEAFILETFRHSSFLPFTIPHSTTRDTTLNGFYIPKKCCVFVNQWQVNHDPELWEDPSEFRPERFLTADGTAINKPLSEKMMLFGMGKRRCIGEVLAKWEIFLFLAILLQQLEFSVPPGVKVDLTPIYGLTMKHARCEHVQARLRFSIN
Description: Inhibition of CYP1A2 (unknown origin) up to 10 uM. It counts as ADME.

Data set [4] in a line: Solubility of the compound at pH 4. The following applies: buffer. It counts as physicochemical.
Data set [5] can be described thus: Solubility of the compound at pH 7.4. It counts as physicochemical. Particulars: buffer.
The nature of data set [6]: Half life in human liver microsomes. It counts as ADME.
The subject of data set [7] is Hepatitis C virus. Briefly: Antiviral activity against HCV1a infected in clone A and ET-lunet cells assessed as inhibition of viral replication up to 20 uM after 4 days by RT-PCR analysis. It counts as functional, organism-based. The following applies: Hepacivirus hominis, subtype 1a.
For data set [8], the system named is Hepatitis C virus. Briefly: Antiviral activity against HCV1b infected in clone A and ET-lunet cells assessed as inhibition of viral replication up to 20 uM after 4 days by RT-PCR analysis. It is filed as functional, organism-based. The following applies: Hepacivirus hominis, genotype 1b.
A short description of data set [9]: Cytotoxicity against human CEM cells after 8 days by MTS assay. It counts as cell-based. Particulars: CEM cells (CCRF-CEM).
The nature of data set [10]: Cytotoxicity against human BxPC3 cells after 8 days by MTS assay. It is filed as cell-based, BXPC-3.
The nature of data set [11]: Cytotoxicity against human HepG2 cells after 8 days by MTS assay. It counts as cell-based.
Data set [12] in a line: Cytotoxicity against human HuH7 cells after 8 days by MTS assay. It is filed as cell-based, Huh-7.

Sequence of Cytochrome P450 3A4 (P08684 whole entry): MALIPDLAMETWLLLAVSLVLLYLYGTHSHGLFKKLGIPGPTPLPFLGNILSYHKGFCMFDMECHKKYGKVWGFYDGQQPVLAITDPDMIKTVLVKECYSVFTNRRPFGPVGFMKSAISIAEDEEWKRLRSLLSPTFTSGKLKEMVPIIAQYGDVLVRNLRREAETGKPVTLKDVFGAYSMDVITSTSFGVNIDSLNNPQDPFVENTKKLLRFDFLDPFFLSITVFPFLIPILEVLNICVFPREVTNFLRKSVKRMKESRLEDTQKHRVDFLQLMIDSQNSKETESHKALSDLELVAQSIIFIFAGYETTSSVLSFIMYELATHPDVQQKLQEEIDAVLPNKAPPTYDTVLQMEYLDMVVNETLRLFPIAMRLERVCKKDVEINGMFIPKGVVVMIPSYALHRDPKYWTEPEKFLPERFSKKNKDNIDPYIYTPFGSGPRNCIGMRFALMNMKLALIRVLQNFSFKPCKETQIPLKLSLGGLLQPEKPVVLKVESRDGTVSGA
Sequence of Cytochrome P450 2C9 (P11712 whole entry): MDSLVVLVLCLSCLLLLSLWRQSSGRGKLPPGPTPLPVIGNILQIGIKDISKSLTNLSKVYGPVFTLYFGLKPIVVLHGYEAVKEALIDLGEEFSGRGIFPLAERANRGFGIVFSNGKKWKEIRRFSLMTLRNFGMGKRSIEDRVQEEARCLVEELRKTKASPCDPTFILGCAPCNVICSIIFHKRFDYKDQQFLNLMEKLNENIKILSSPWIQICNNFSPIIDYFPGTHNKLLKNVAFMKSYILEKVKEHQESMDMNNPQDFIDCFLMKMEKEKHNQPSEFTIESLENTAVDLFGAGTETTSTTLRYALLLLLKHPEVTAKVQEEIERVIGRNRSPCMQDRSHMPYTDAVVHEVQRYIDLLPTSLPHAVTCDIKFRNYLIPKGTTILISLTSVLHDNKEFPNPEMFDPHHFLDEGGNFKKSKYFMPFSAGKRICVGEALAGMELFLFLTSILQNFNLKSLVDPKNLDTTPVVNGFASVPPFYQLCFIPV

In the case of `O=C(NCc1cccs1)c1cc2nc(-c3ccco3)cc(C(F)(F)Cl)n2n1` [ANGUIZOLE], the results for the EC50 with Hepatitis C virus [1] and with Hepatitis C virus [2] were 560 nM and 310 nM, respectively.

For `CC(C)C[C@H]1C(=O)N[C@@H](c2cnco2)CN1C(=O)c1cc(-c2ccc(F)cc2)on1`, the inhibition result in the data set with Hepatitis C virus [3] is “inactive”. For the same molecule, the “inhibition (INH)” value at Cytochrome P450 3A4, against Cytochrome P450 2D6, on Cytochrome P450 2C9 and against Cytochrome P450 1A2 was “Not Active” each time. The solubility amounted to 147 µg/mL (≈ 356 µM) in data set [4] and 151 µg/mL (≈ 366 µM) in [5]. This molecule had a half-life in data set [6] of 40 min. For the same molecule, the concentration for an effect of 90% (EC90) in the data set with Hepatitis C virus [1] came out at 16 nM; in the data set on Hepatitis C virus [2] it was 70 nM.

Turning to `CC(C)C[C@H]1CN(C(=O)[C@H]2C[C@@H]2c2ccccc2)[C@@H](CC(C)C)C(=O)N1`, the inhibition result with Hepatitis C virus [7] and with Hepatitis C virus [8] was “inactive” each time. Besides, the concentration for an effect of 90% (EC90) in the data set on Hepatitis C virus [1] and in the data set with Hepatitis C virus [2] was > 10000 nM each time.

On to `CC(C)C[C@H]1CN(C(=O)[C@@H]2C[C@H]2c2ccccc2)[C@@H](CC(C)C)C(=O)N1`, for which the CC50 at 192 h in data set [9], in [10], in data set [11] and in data set [12] was 40000 nM throughout. Moreover, the values for the EC90 with Hepatitis C virus [1] and in the data set with Hepatitis C virus [2] were 1000 nM and 800 nM, respectively.

Regarding `CC(C)C[C@H]1C(=O)N[C@@H](c2ccccc2)CN1C(=O)c1cc(-c2ccc(F)cc2)on1`, the half-life in data set [6] was determined as 54 min. Also, in the data set with Hepatitis C virus [2], the 90% effect concentration (EC90) is 60 nM.

Consider `CC(C)C[C@H]1C(=O)N[C@@H](c2cccs2)CN1C(=O)c1cc(-c2ccc(F)cc2)on1`, for which, in the data set with Hepatitis C virus [3], the inhibition result is “inactive”. In addition, the “inhibition (INH)” value at Cytochrome P450 3A4, on Cytochrome P450 2D6, against Cytochrome P450 2C9 and against Cytochrome P450 1A2 was “Not Active” throughout. For the same molecule, the solubility in [4] and in [5] was 0.2 µg/mL (≈ 0.468 µM) each time. For the same molecule, the half-life in data set [6] amounted to 120 min. Further, the EC90 in the data set with Hepatitis C virus [1] is 22 nM; in the data set with Hepatitis C virus [2], 6 nM.
